Assay results as given in ChEMBL document CHEMBL3400073, “Design, synthesis and biological evaluation of new hybrid anticonvulsants derived from N-benzyl-2-(2,5-dioxopyrrolidin-1-yl)propanamide and 2-(2,5-dioxopyrrolidin-1-yl)butanamide derivatives” (Bioorg Med Chem, 2015).
The source made the active and inactive calls. The rule behind the calls is not given here.

Columns and labels:
Mus musculus [1] = assay: Anticonvulsant activity in Albino Swiss CD1 mouse at 100 mg/kg, ip after 2 hrs by maximal electroshock test; type: functional, organism-based; design: dose 100 mg/kg
Outline: (§1)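 Male CD-1 mice, 16–26 g, in groups of 4, each mouse used once, were given 100 mg/kg ip (0.1 mL/10 g, methylcellulose vehicle). MES used 25 mA, 500 V, 50 Hz delivered by ear electrodes for 0.2 s, and absence of hindlimb tonic extension counted as protection. In scPTZ, mice without clonic convulsions over 30 min of observation counted as protected. Both tests were run 0.5 h or 2 h after dosing.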

Mus musculus [2] = assay: Neurological toxicity in Albino Swiss CD1 mouse at 100 mg/kg, ip after 2 hrs by rotarod test; type: organism-based; design: dose 100 mg/kg, route intraperitoneal; conditions: in vivo
Outline: (§2)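 Mice were trained on a 2 cm rod for 3 min, with unlimited trials, at least 24 h before testing. Each was then dosed ip at 100 mg/kg and tested at 10 rpm 0.5 h or 2 h later, in groups of 4. Failure to stay on the rod for at least 1 min indicated neurotoxicity.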

Mus musculus [3] = assay: Anticonvulsant activity in Albino Swiss CD1 mouse at 100 mg/kg, ip after 0.5 hrs by subcutaneous pentylenetetrazole test; type: functional, organism-based; design: dose 100 mg/kg; outline: as §1
Mus musculus [4] = assay: Anticonvulsant activity in Albino Swiss CD1 mouse at 100 mg/kg, ip after 2 hrs by subcutaneous pentylenetetrazole test; type: functional, organism-based; design: dose 100 mg/kg; outline: as §1
Mus musculus [5] = assay: Anticonvulsant activity in Albino Swiss CD1 mouse at 100 mg/kg, ip after 0.5 hrs by maximal electroshock test; type: functional, organism-based; design: dose 100 mg/kg; outline: as §1
Mus musculus [6] = assay: Neurological toxicity in Albino Swiss CD1 mouse at 100 mg/kg, ip after 0.5 hrs by rotarod test; type: organism-based; design: dose 100 mg/kg, route intraperitoneal; conditions: in vivo; outline: as §2
Mus musculus [7] = assay: Anticonvulsant activity in intraperitoneally dosed Albino Swiss CD1 mouse assessed as time to peak effect after 2 hrs by subcutaneous pentylenetetrazole test; type: functional
[8] = Neurological toxicity in intraperitoneally dosed Albino Swiss CD1 mouse by rotarod test; type: organism-based; conditions: in vivo, ip
Outline: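 Mice trained on the rotarod were given various ip doses, four groups in all, and tested at 10 rpm. Failure to stay on the rod for at least 1 min indicated neurotoxicity.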

Mus musculus [9] = assay: Anticonvulsant activity in intraperitoneally dosed Albino Swiss CD1 mouse after 0.5 hrs by subcutaneous pentylenetetrazole test; type: functional
Outline: (§3)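 Male CD-1 mice were dosed ip (0.1 mL/10 g, methylcellulose vehicle), at least four dose groups of 6 mice each. Protection in MES meant no hindlimb tonic extension after a 25 mA, 50 Hz, 0.2 s ear-electrode shock. Protection in scPTZ meant no clonus over 30 min.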

Mus musculus [10] = assay: Anticonvulsant activity in intraperitoneally dosed Albino Swiss CD1 mouse assessed as time to peak effect by maximal electroshock test; type: functional
Mus musculus [11] = organism: Mus musculus; assay: Protective index, ratio of neurotoxic TD50 in Albino Swiss CD1 mouse by rotarod test to anticonvulsant ED50 in Albino Swiss CD1 mouse by maximal electroshock test
Outline: (§4)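 The protective index is the rotarod TD50 divided by the MES or scPTZ ED50. Each value came from ip dosing in male CD-1 mice with probit analysis, and the reference drugs were tested under the same conditions.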

Mus musculus [12] = assay: Protective index, ratio of neurotoxic TD50 in Albino Swiss CD1 mouse by rotarod test to anticonvulsant ED50 in Albino Swiss CD1 mouse by subcutaneous pentylenetetrazole test; outline: as §4
Mus musculus [13] = assay: Anticonvulsant activity in intraperitoneally dosed Albino Swiss CD1 mouse after 0.5 hrs by maximal electroshock test; type: functional; outline: as §3
Mus musculus [14] = assay: Anticonvulsant activity in intraperitoneally dosed Albino Swiss CD1 mouse by subcutaneous pentylenetetrazole test; type: functional; outline: as §3
Mus musculus [15] = assay: Anticonvulsant activity in intraperitoneally dosed Albino Swiss CD1 mouse by maximal electroshock test; type: functional; conditions: Albino Swiss CD1, ip; outline: as §3

SMILES	Activity (Mus musculus [1])	Activity (Mus musculus [2])	Activity (Mus musculus [3])	Activity (Mus musculus [4])	Activity (Mus musculus [5])	Activity (Mus musculus [6])	Time (Mus musculus [7]) [h]	TD50 [8] [mg/kg]	MED50 (Mus musculus [9]) [mg/kg]	Time (Mus musculus [10]) [h]	Ratio TD50/ED50 (Mus musculus [11])	Ratio TD50/ED50 (Mus musculus [12])	MED50 (Mus musculus [13]) [mg/kg]	ED50 (Mus musculus [14]) [mg/kg]	ED50 (Mus musculus [15]) [mg/kg]
CC(C(=O)NCC1CCCCC1)N1C(=O)CCC1=O (centres undefined)	inactive	Non-toxic	inactive	inactive	inactive	Non-toxic									
CC(C(=O)NCc1ccc(F)cc1)N1C(=O)CCC1=O (racemic)	inactive	Non-toxic	inactive	inactive	inactive	Non-toxic									
CCC(C(=O)NCc1cccc(Cl)c1)N1C(=O)CCC1=O (racemic)	inactive	Non-toxic		inactive		Non-toxic	0.5	180	100	0.5	1.12	2.28	100	78.8	96.5
CCC(C(=O)NCc1ccc(C(F)(F)F)cc1)N1C(=O)CCC1=O (racemic)	inactive	Non-toxic		inactive		Non-toxic	0.5	112	100	0.5	1.62	1.4	100	80.4	69.4
CCC(C(=O)NCC1CCCCC1)N1C(=O)CCC1=O (racemic)	inactive	Non-toxic	inactive	inactive	inactive	Non-toxic									
CC1CC(=O)N(C(C)C(=O)NCc2ccccc2)C1=O (racemic)	inactive	Non-toxic		inactive		Non-toxic	0.5	355	100	0.5	3.34	4.54	100	78.3	106
CC1CC(=O)N(C(C)C(=O)NCc2ccccc2Cl)C1=O (racemic)	inactive	Non-toxic	inactive	inactive		Non-toxic	0.5	275		0.5	3.2		100		85.8
CC1CC(=O)N(C(C)C(=O)NCc2cccc(Cl)c2)C1=O (racemic)	inactive	Non-toxic	inactive	inactive		Non-toxic	0.5	247		0.5	2.73		100		90.3
CC1CC(=O)N(C(C)C(=O)NCc2ccc(Cl)cc2)C1=O (racemic)	inactive	Non-toxic	inactive	inactive	inactive	Non-toxic									
CC1CC(=O)N(C(C)C(=O)NCc2ccccc2F)C1=O (racemic)	inactive	Non-toxic	inactive	inactive		Non-toxic	0.5	239		0.5	2.97		100		80.5
CC1CC(=O)N(C(C)C(=O)NCc2cccc(F)c2)C1=O (racemic)	inactive	Non-toxic	inactive	inactive		Non-toxic	0.5	297		0.5	2.29		100		130
CC1CC(=O)N(C(C)C(=O)NCc2ccc(F)cc2)C1=O (racemic)	inactive	Non-toxic	inactive	inactive	inactive	Non-toxic									
CC1CC(=O)N(C(C)C(=O)NCc2ccccc2C(F)(F)F)C1=O (racemic)	inactive	Non-toxic	inactive	inactive	inactive	Non-toxic									
CC1CC(=O)N(C(C)C(=O)NCc2cccc(C(F)(F)F)c2)C1=O (racemic)	inactive	Non-toxic	inactive	inactive	inactive	Non-toxic									
CC1CC(=O)N(C(C)C(=O)NCC2CCCCC2)C1=O (racemic)	inactive	Non-toxic	inactive	inactive	inactive	Non-toxic									
CC(C(=O)NCc1ccccc1)N1C(=O)CCC1=O (racemic)	inactive	Non-toxic		inactive		Non-toxic	0.5		100	0.5			100		
CC(C(=O)NCc1ccccc1Cl)N1C(=O)CCC1=O (racemic)	inactive	Non-toxic	inactive	inactive		Non-toxic	0.5	340		0.5	4.57		100		74.5
CC(C(=O)NCc1cccc(Cl)c1)N1C(=O)CCC1=O (racemic)	inactive	Non-toxic	inactive	inactive		Non-toxic	0.5	347		0.5	4.23		100		82
CC(C(=O)NCc1cccc(F)c1)N1C(=O)CCC1=O (racemic)	inactive	Non-toxic	inactive	inactive		Non-toxic	0.5	> 500		0.5	>6.46		100		77.4
CC(C(=O)NCc1ccccc1C(F)(F)F)N1C(=O)CCC1=O (racemic)	inactive	Non-toxic	inactive	inactive	inactive	Non-toxic									
CC(C(=O)NCc1cccc(C(F)(F)F)c1)N1C(=O)CCC1=O (racemic)	inactive	Non-toxic	inactive	inactive		Non-toxic	0.5	332		0.5	3.59		100		92.4
NC(=O)N1c2ccccc2C=Cc2ccccc21 [CARBAMAZEPINE]							0.5	49.3		0.5	3.47			> 100	14.2
CCC1(C)CC(=O)NC1=O (centres undefined) [ETHOSUXIMIDE]							0.25			0.25					> 500
COC[C@@H](NC(C)=O)C(=O)NCc1ccccc1 [LACOSAMIDE]							0.5			0.5				> 500	9.24
CCCC(CCC)C(=O)O [VALPROIC ACID]							0.5			0.5					
